What was measured:
HeLa [1] = assay: Compound was tested in vitro for anticellular activity against HeLa S3 cell growth at 1-hour exposure.; assay type: functional, cell-based; settings: Homo sapiens
CCRF S-180 [2] = assay: Compound was tested in vivo for antitumor activity against murine sarcoma 180 in mice at 4 mg/kg dosage and efficacy is expressed as T/C (mice were implanted subcutaneously with tumor cells and the drug was dosed intravenously); settings: route intravenous
Mus musculus [3] = species on record: Mus musculus; assay: Compound was tested for hematotoxicity and the number of white blood cells of tumor bearing mice on day 4(percent of control) was determined, expressed as percent of control; assay type: functional
In short: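 Sarcoma 180-bearing mice dosed iv starting 1 day after sc tumour inoculation; 4 days later orbital-vein blood drawn and white blood cells counted on a microcell counter; value is treated count as percent of control.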

Mus musculus [4] = species on record: Mus musculus; assay: Compound was tested for hematotoxicity and the number of peripheral platelets of normal mice on day 7 (percent of control) was determined, expressed as percent of control; assay type: functional
In short: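 Normal male ddY mice (mean weight 20 ± 1 g) given a single iv tail-vein injection of drug dissolved in saline; 7 days later orbital-vein blood drawn and platelets counted on a microcell counter; value is treated count as percent of control.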

HeLa [5] = assay: Compound was tested in vitro for anticellular activity against HeLa S3 cell growth at 72-hour exposure.; assay type: functional, cell-based; settings: Homo sapiens
CCRF S-180 [6] = assay: Compound was tested in vivo for antitumor activity against murine sarcoma 180 in mice at 0.25 mg/kg dosage and efficacy is expressed as T/C (mice were implanted subcutaneously with tumor cells and the drug was dosed intravenously); assay type: functional, Mus musculus; settings: route intravenous
In short: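 Sarcoma 180 cells passaged in adult male ddY mice and inoculated sc at the axillary region, 5 mice/group; iv dosing began 1 day after inoculation. Tumour volume = length × width²/2. T/C is treated over control mean tumour volume; effective at ≤42%, Mann–Whitney U test (p < 0.05).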

[7] = Aqueous solubility of the compound; assay type: physicochemical; settings: water; read-out: S

SMILES | IC50 (HeLa [1]) | T/C (CCRF S-180 [2]) | Hematotoxicity (Mus musculus [3]) | Hematotoxicity (Mus musculus [4]) | IC50 (HeLa [5]) | T/C (CCRF S-180 [6]) | solubility [7]
COC(=O)c1c(C)[nH]c2c1[C@@]13C[C@@H]1CN(C(=O)/C=C/c1ccc(OC)nc1)C3=CC2=O | 3.3 nM | 0.6 | 84% | 50% | 0.42 nM | – | –
COC(=O)c1c(C)[nH]c2c1[C@@]13C[C@@H]1CN(C(=O)/C=C/c1cnc(OC)nc1)C3=CC2=O | 2.5 nM | – | 86% | 28% | 0.9 nM | 0.45 | –
COC(=O)c1c(C)[nH]c2c(OC(=O)N3CCN(C)CC3)cc3c(c12)[C@H](CBr)CN3C(=O)/C=C/c1ccc(OC)cn1.Cl | 1300 nM | – | 105% | 38% | 150 nM | 0.5 | > 20 mg/mL
COC(=O)c1c(C)[nH]c2c(OC(=O)N3CCN(C)CC3)cc3c(c12)[C@H](CBr)CN3C(=O)/C=C/c1ccc(OC)nc1.Cl | 900 nM | – | 92% | 38% | 110 nM | 0.36 | > 20 mg/mL
COC(=O)c1c(C)[nH]c2c1[C@@]13C[C@@H]1CN(C(=O)/C=C/c1ccc(OC)nn1)C3=CC2=O | 0.5 nM | – | – | – | 0.28 nM | – | –
COC(=O)c1c(C)[nH]c2c1[C@@]13C[C@@H]1CN(C(=O)/C=C/c1ccc(OC)cn1)C3=CC2=O | 9.7 nM | – | – | – | 2.9 nM | – | –
COC(=O)c1c(C)[nH]c2c1[C@@]13C[C@@H]1CN(C(=O)/C=C/c1ccc(OC)cc1)C3=CC2=O | – | – | 63% | 50% | – | 0.34 | –
COC(=O)c1c(C)[nH]c2c(OC(=O)N3CCN(C)CC3)cc3c(c12)[C@H](CBr)CN3C(=O)/C=C/c1cnc(OC)nc1.Cl | 1300 nM | – | 69% | 26% | 170 nM | 0.26 | > 20 mg/mL
COC(=O)c1c(C)[nH]c2c(OC(=O)N3CCN(C)CC3)cc3c(c12)[C@H](CBr)CN3C(=O)/C=C/c1ccc(OC)nn1.Cl | 1100 nM | – | 115% | 51% | 90 nM | 0.31 | > 20 mg/mL

Source: ChEMBL document CHEMBL1132586, “New water-soluble duocarmycin derivatives: synthesis and antitumor activity of A-ring pyrrole compounds bearing beta-heteroarylacryloyl groups” (J Med Chem, 1999)
